Measurements as given in ChEMBL document CHEMBL1641374, “Synthesis of antiproliferative flavones from calycopterin, major flavonoid of Calycopteris floribunda Lamk” (Bioorg Med Chem, 2011).

Legend:
HL-60 [1] = test: Induction of apoptosis in human HL60 cells assessed as induction of caspase 3/7 activation at 100 uM relative to control; assay type: functional
Outline: (§1)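 HL60 cells (20,000/well) were treated 24 and 48 h with compounds in DMSO. Vehicle and doxorubicine served as controls. Fluorescence (ex 360/em 465 nm) was followed over 3 h.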

KB [2] = test: Cytotoxicity against human KB cells at 10^-6 M after 72 hrs by MTS assay; assay type: functional
Outline: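 KB cells in D-MEM with 10% FCS were seeded at 600 cells/well and dosed 24 h later with flavone at 10^-6 M in DMSO. Controls received DMSO at 1% final. After 72 h, MTS was added for 3 h at 37 °C and A490 read in triplicate. Growth inhibition (%) = (1 − OD treated/OD control)×100.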

[3] = Inhibition of sheep brain tubulin polymerization at 2x10'-5 M after 5 mins; design: species or system Ovis aries
Outline: (§2)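 Sheep brain microtubule proteins were purified by two assembly/disassembly cycles (37 °C/0 °C) in 100 mM MES pH 6.6, 1 mM EGTA, 0.5 mM MgCl2. Polymerization rate was followed by turbidity at 350 nm, with deoxypodophyllotoxin as reference. Compounds were tested at ~2×10^-5 M for % inhibition, with IC50 determined for selected compounds.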

KB [4] = test: Cytotoxicity against human KB cells after 72 hrs by MTS assay; assay type: functional, cell-based
Ovis aries = species on record: Ovis aries; test: Inhibition of sheep brain tubulin polymerization after 5 mins; outline: as §2
HL-60 [5] = test: Induction of apoptosis in human HL60 cells assessed as viable cells at 200 nM after 48 hrs by annexin-V-PE/7-AAD staining (reference value: 97.4%); assay type: functional; details: HL-60, 48 h, read-out: Activity
HL-60 [6] = test: Induction of apoptosis in human HL60 cells assessed as viable cells at 200 nM after24 hrs by annexin-V-PE/7-AAD staining (reference value: 97.2%); assay type: functional; details: read-out: Activity
HL-60 [7] = test: Induction of apoptosis in human HL60 cells assessed as early apoptosis cells at 200 nM after24 hrs by annexin-V-PE/7-AAD staining (reference value: 2.6%); assay type: functional
HL-60 [8] = test: Induction of apoptosis in human HL60 cells assessed as late apoptosis cells at 200 nM after 48 hrs by annexin-V-PE/7-AAD staining (reference value: 0.1%); assay type: functional
HL-60 [9] = test: Induction of apoptosis in human HL60 cells assessed as early apoptosis cells at 200 nM after 48 hrs by annexin-V-PE/7-AAD staining (reference value: 2.5%); assay type: functional
HL-60 [10] = test: Induction of apoptosis in human HL60 cells assessed as late apoptosis cells at 200 nM after24 hrs by annexin-V-PE/7-AAD staining (reference value: 0.2%); assay type: functional
KB [11] = test: Induction of cell cycle arrest in human KB cells assessed as accumulation at S phase at 50 nM after 48 hrs by propidium iodide staining-based flow cytometry (reference value: 18.4%); assay type: functional
KB [12] = test: Induction of cell cycle arrest in human KB cells assessed as accumulation at S phase at 50 nM after 24 hrs by propidium iodide staining-based flow cytometry (reference value: 6.9%); assay type: functional
KB [13] = test: Induction of cell cycle arrest in human KB cells assessed as accumulation at G2/M phase at 50 nM after 48 hrs by propidium iodide staining-based flow cytometry (reference value: 13.8%); assay type: functional
HCT-15 = test: Cytotoxicity against human HCT15 cells after 72 hrs by MTS assay; assay type: functional, cell-based; details: HCT-15, 72 h
HL-60 [14] = test: Cytotoxicity against human HL60 cells after 72 hrs by MTS assay; assay type: functional, cell-based; details: HL-60, 72 h
HL-60 [15] = test: Induction of apoptosis in human HL60 cells assessed as viable cells at 50 nM after24 hrs by annexin-V-PE/7-AAD staining (reference value: 97.2%); assay type: functional; details: read-out: Activity
SF-268 = test: Cytotoxicity against human SF268 cells after 72 hrs by MTS assay; assay type: functional, cell-based; details: SF-268, 72 h
HCT-116 = test: Cytotoxicity against human HCT116 cells after 72 hrs by MTS assay; assay type: functional, cell-based; details: HCT-116, 72 h
HL-60 [16] = test: Induction of apoptosis in human HL60 cells assessed as late apoptosis cells at 50 nM after24 hrs by annexin-V-PE/7-AAD staining (reference value: 0.2%); assay type: functional
HepG2 = test: Cytotoxicity against human HepG2 cells after 72 hrs by MTS assay; assay type: functional, cell-based; details: HepG2, 72 h
KB [17] = test: Induction of cell cycle arrest in human KB cells assessed as accumulation at G0/G1phase at 50 nM after 48 hrs by propidium iodide staining-based flow cytometry (reference value: 66.6%); assay type: functional
KB [18] = test: Induction of cell cycle arrest in human KB cells assessed as accumulation at G0/G1phase at 50 nM after 24 hrs by propidium iodide staining-based flow cytometry (reference value: 72.9%); assay type: functional
HL-60 [19] = test: Induction of apoptosis in human HL60 cells assessed as late apoptosis cells at 50 nM after 48 hrs by annexin-V-PE/7-AAD staining (reference value: 0.1%); assay type: functional
KB [20] = test: Induction of cell cycle arrest in human KB cells assessed as accumulation at G2/M phase at 50 nM after 24 hrs by propidium iodide staining-based flow cytometry (reference value: 19.6%); assay type: functional
SK-OV-3 = test: Cytotoxicity against human SKOV3 cells after 72 hrs by MTS assay; assay type: functional, cell-based; details: SK-OV-3, 72 h
HT-29 = test: Cytotoxicity against human HT-29 cells after 72 hrs by MTS assay; assay type: functional, cell-based; details: HT-29, 72 h
[21] = Cytotoxicity against human MCF7/R cells after 72 hrs by MTS assay; assay type: functional, cell-based; details: MCF7R
[22] = Cytotoxicity against human HL60R cells after 72 hrs by MTS assay; assay type: functional, cell-based; details: HL-60, 72 h
HL-60 [23] = test: Induction of apoptosis in human HL60 cells assessed as early apoptosis cells at 50 nM after24 hrs by annexin-V-PE/7-AAD staining (reference value: 2.6%); assay type: functional
HL-60 [24] = test: Induction of apoptosis in human HL60 cells assessed as induction of caspase 3/7 activation at 100 nM relative to control; assay type: functional; outline: as §1
A549 = test: Cytotoxicity against human A549 cells after 72 hrs by MTS assay; assay type: functional, cell-based; details: A549, 72 h
OVCAR-8 = test: Cytotoxicity against human OVCAR8 cells after 72 hrs by MTS assay; assay type: functional, cell-based; details: OVCAR-8, 72 h
MIA PaCa-2 = test: Cytotoxicity against human MIAPaCa2 cells after 72 hrs by MTS assay; assay type: functional, cell-based; details: MIA PaCa-2, 72 h
K562 = test: Cytotoxicity against human K562 cells after 72 hrs by MTS assay; assay type: functional, cell-based; details: K562, 72 h
KB [25] = test: Induction of cell cycle arrest in human KB cells assessed as accumulation at subG1 phase at 50 nM after 48 hrs by propidium iodide staining-based flow cytometry (reference value: 1.2%); assay type: functional
HL-60 [26] = test: Induction of apoptosis in human HL60 cells assessed as viable cells at 50 nM after 48 hrs by annexin-V-PE/7-AAD staining (reference value: 97.4%); assay type: functional; details: HL-60, 48 h, read-out: Activity
KB [27] = test: Induction of cell cycle arrest in human KB cells assessed as accumulation at subG1 phase at 50 nM after 24 hrs by propidium iodide staining-based flow cytometry (reference value: 0.7%); assay type: functional
PC-3 = test: Cytotoxicity against human PC3 cells after 72 hrs by MTS assay; assay type: functional, cell-based; details: PC-3, 72 h
HL-60 [28] = test: Induction of apoptosis in human HL60 cells assessed as early apoptosis cells at 50 nM after 48 hrs by annexin-V-PE/7-AAD staining (reference value: 2.5%); assay type: functional

COc1ccc(-c2oc3c(OC)c(OC)c(OC)c(N)c3c(=O)c2OC)cc1N
fold change (FC) (HL-60 [1]): 3.6
Activity (KB [2]): 78%
IC50 [3]: 24 µM
IC50 (KB [4]): 0.128 µM

COc1c(OC)c(O)c2c(=O)c(OC)c(-c3ccc(O)c(C=O)c3)oc2c1OC
Activity (KB [2]): <=13%

COc1ccc(-c2oc3c(OC)c(OC)c(OC)c(O)c3c(=O)c2OC)cc1C#N
Activity (KB [2]): <=13%

COc1ccc(-c2oc3c(OC)c(OC)c(OC)c(O)c3c(=O)c2OC)cc1 [5-HYDROXYAURANETIN]
fold change (FC) (HL-60 [1]): 4.5
Activity (KB [2]): 73%
inhibition (Ovis aries): 2%
IC50 (KB [4]): 0.72 µM

COc1cccc2c1C(=O)c1c(O)c3c(c(O)c1C2=O)C[C@@](O)(C(=O)CO)C[C@@H]3O[C@H]1C[C@H](N)[C@H](O)[C@H](C)O1 [DOXORUBICIN]
viability at 0.2 µM (HL-60 [5]): 5.2%
viability at 0.2 µM (HL-60 [6]): 52.8%
Activity (HL-60 [7]): 45.9%
Activity (HL-60 [8]): 5.6%
Activity (HL-60 [9]): 89.2%
Activity (HL-60 [10]): 1.2%

COc1ccc(-c2oc3c(OC)c(O)c(OC)c(O)c3c(=O)c2OC)cc1N
IC50 [3]: 85 µM
IC50 (KB [4]): 6.2 µM

COc1ccc(-c2oc3c(OC)c(OC)c(OC)c(O)c3c(=O)c2OC)cc1CN(C)C
Activity (KB [2]): <=13%

COc1ccc(-c2oc3c(OC)c(OC)c(OC)c(O)c3c(=O)c2OC)cc1CN
Activity (KB [2]): <=13%

COc1ccc(-c2oc3c(OC)c(OC)c(OC)c(O)c3c(=O)c2OC)cc1O
Activity (KB [11]): 38.6%
Activity (KB [12]): 18.5%
Activity (KB [13]): 11.8%
IC50 (HCT-15): 0.014 µM
IC50 (HL-60 [14]): 0.036 µM
viability at 0.05 µM (HL-60 [15]): 72.4%
IC50 (SF-268): 0.186 µM
IC50 (HCT-116): 0.023 µM
Activity (HL-60 [16]): 0.8%
IC50 (HepG2): 0.174 µM
Activity (KB [2]): 96%
Activity (KB [17]): 27.4%
Activity (KB [18]): 21.3%
Activity (HL-60 [19]): 7.2%
Activity (KB [20]): 45.3%
IC50 (SK-OV-3): 0.022 µM
IC50 (HT-29): 3.14 µM
IC50 [21]: 0.017 µM
IC50 [22]: 0.005 µM
inhibition (Ovis aries): 3%
Activity (HL-60 [23]): 26.7%
fold change (FC) (HL-60 [24]): 5.7
IC50 (A549): 0.058 µM
IC50 (OVCAR-8): 0.04 µM
IC50 [3]: 8.9 µM
IC50 (MIA PaCa-2): 0.012 µM
IC50 (K562): 0.007 µM
Activity (KB [25]): 22.2%
viability at 0.05 µM (HL-60 [26]): 30.8%
Activity (KB [27]): 14.9%
IC50 (PC-3): > 1 µM

COc1ccc(-c2oc3c(OC)c(OC)c(O)c(O)c3c(=O)c2OC)cc1N
Activity (KB [2]): 38%
IC50 (KB [4]): 10 µM

COc1ccc(-c2oc3c(OC)c(OC)c(OC)c(O)c3c(=O)c2OC)cc1N
Activity (KB [11]): 32%
Activity (KB [12]): 19.2%
Activity (KB [13]): 14%
IC50 (HCT-15): 0.012 µM
IC50 (HL-60 [14]): 0.036 µM
viability at 0.05 µM (HL-60 [15]): 77.1%
IC50 (SF-268): 0.4 µM
IC50 (HCT-116): 0.025 µM
Activity (HL-60 [16]): 2.1%
IC50 (HepG2): 0.081 µM
Activity (KB [2]): 96%
Activity (KB [17]): 38.5%
Activity (KB [18]): 39.3%
Activity (HL-60 [19]): 2.2%
Activity (KB [20]): 34.5%
IC50 (SK-OV-3): 0.037 µM
IC50 (HT-29): 0.05 µM
IC50 [21]: 0.034 µM
IC50 [22]: 0.014 µM
Activity (HL-60 [23]): 20.7%
fold change (FC) (HL-60 [24]): 3.2
Activity (HL-60 [28]): 37.6%
IC50 (A549): 0.032 µM
IC50 (OVCAR-8): 0.105 µM
IC50 [3]: 13 µM
IC50 (KB [4]): 0.025 µM
IC50 (MIA PaCa-2): 0.033 µM
IC50 (K562): 0.009 µM
Activity (KB [25]): 15.5%
viability at 0.05 µM (HL-60 [26]): 60.1%
Activity (KB [27]): 7.3%
IC50 (PC-3): > 1 µM
